Consider 40 compounds from ChEMBL document CHEMBL4043172, “Constructing novel dihydrofuran and dihydroisoxazole analogues of isocombretastatin-4 as tubulin polymerization inhibitors through [3+2] reactions” (Bioorg Med Chem, 2017).

The structures appear in SMILES notation. pIC50: −log10 of the molar value. The source made the active and inactive calls. The calls are words filed in the database; no cut-off is given here. Some results are limits rather than exact numbers.

One experiment has as its system HeLa. Kind of experiment: Cytotoxicity against human HeLa cells assessed as reduction in cell viability incubated for 48 hrs by SRB assay. The experiment is classed as functional, cell-based. An outline of the steps:
(§1)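 SRB colorimetric antiproliferative assay. Cells were grown in RPMI-1640 with 10% heat-inactivated FBS and penicillin/streptomycin at 37 °C and 5% CO2, and compound-exposed for 48 h. IC50 is the concentration causing 50% inhibition of cell viability, given as mean ± SD of three determinations.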

Experiment [1] concerns PC-3. Kind of experiment: Cytotoxicity against human PC3 cells assessed as reduction in cell viability incubated for 48 hrs by SRB assay. Type of experiment: functional, cell-based. The settings on record: PC-3, 48 h. In short, it runs like this: as §1
Experiment [2] concerns PC-3. Kind of experiment: Cell cycle arrest in human PC3 cells assessed as accumulation at G2/M phase at 0.05 uM incubated for 24 hrs by propidium iodide staining based FACS assay (reference value: 14%). The experiment is classed as functional. An outline of the steps:
(§2)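 PC-3 cells in RPMI-1640 with 10% FBS at 37 °C and 5% CO2. Cells were plated at 1.0×10^5 cells/mL and pre-incubated 24 h, then treated. They were collected by centrifugation, fixed in 70% ethanol overnight at 4 °C, resuspended in PBS with RNase A and propidium iodide, and analysed by flow cytometry for phase distribution against untreated control.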

For experiment [3], the system named is PC-3. The experiment can be described thus: Cell cycle arrest in human PC3 cells assessed as accumulation at S phase at 0.05 uM incubated for 24 hrs by propidium iodide staining based FACS assay (reference value: 23.5%). The experiment is classed as functional. In short, it runs like this:
as §2
(In general: In flow cytometry, cells or beads pass a laser one at a time.)

For experiment [4], the system named is PC-3. Kind of experiment: Cell cycle arrest in human PC3 cells assessed as accumulation at G0/G1 phase at 0.05 uM incubated for 24 hrs by propidium iodide staining based FACS assay (reference value: 62.5%). The experiment is classed as functional. An outline of the steps: as §2
Experiment [5] is filed under the species Sus scrofa. The experiment can be described thus: Inhibition of porcine brain tubulin polymerization at 3 uM incubated for 80 mins by fluorescence based spectrophotometry. An outline of the steps:
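Fluorescence-based kit assay. Tubulin (10 mg/mL) in buffer 1 with tubulin glycerol buffer and GTP (100 mM stock) was incubated with compound at 3 µM, with DMSO as vehicle control, at 37 °C for 80 min. Polymerization was followed as the fluorescence increase, read every minute at 360 nm excitation and 460 nm emission.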

For experiment [6], the species on record is Sus scrofa. The experiment can be described thus: Induction of porcine brain tubulin polymerization at 3 uM incubated for 80 mins by fluorescence based spectrophotometry. In short, it runs like this:
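Fluorescence-based cell-free kit assay. Tubulin (10 mg/mL) in buffer 1 with tubulin glycerol buffer and GTP (100 mM stock) was incubated with compound or DMSO vehicle for 80 min at 37 °C. Polymerization was followed as fluorescence increase read every minute at 360 nm excitation and 460 nm emission.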

Turning to `COc1ccc(C2(c3cc(OC)c(OC)c(OC)c3)CC(c3ccccc3[N+](=O)[O-])=NO2)cc1O` (centres undefined), the pIC50 (in general, −log10 of the IC50, conventionally taken in molar units) was under 5.00 with HeLa and 5.09 in the experiment on PC-3 [1].
Taken in the same sequence, the figures for `COc1ccc(C2(c3cc(OC)c(OC)c(OC)c3)CC(C#N)=C(C(C)(C)C)O2)cc1O` (centres undefined) were under 5.00 and under 5.00.
The corresponding values for `COc1ccc(C2(c3cc(OC)c(OC)c(OC)c3)CC(c3ccc(O)c(OC)c3)=NO2)cc1O` (centres undefined) are under 5.00 and under 5.00.
The corresponding values for `COc1ccc(C2(c3cc(OC)c(OC)c(OC)c3)CC(c3ccccn3)=NO2)cc1O` (centres undefined) are under 5.00 and under 5.00.
Consider `COc1ccc(C2(c3cc(OC)c(OC)c(OC)c3)CC(c3ccc([N+](=O)[O-])cc3)=NO2)cc1O` (centres undefined), for which the pIC50 in the experiment on HeLa and with PC-3 [1] was under 5.00 throughout.
For the compound `COc1ccc(C2(c3cc(OC)c(OC)c(OC)c3)CC(c3cc(OC)c(OC)c(OC)c3Cl)=NO2)cc1O` (centres undefined), the figures for the pIC50 with HeLa and with PC-3 [1] were under 5.00 and 5.06, respectively.
`COc1ccc(C2(c3cc(OC)c(OC)c(OC)c3)CC(C#N)=C(c3ccccc3Cl)O2)cc1O` (centres undefined): the pIC50 in the experiment on HeLa is under 5.00; in the experiment with PC-3 [1], 6.10.
With `COc1ccc(/C=C\c2cc(OC)c(OC)c(OC)c2)cc1O` [COMBRETASTATIN A4], the Activity in the experiment with PC-3 [2] came out at 71.9%; in the experiment with PC-3 [3] it was 21.3%; with PC-3 [4], 6.8%. Also, the figures for the pIC50 in the experiment on HeLa and with PC-3 [1] were 6.28 and 8.15, respectively. Also, in the experiment listed under Sus scrofa [5], the inhibition result is “Active”.
In the case of `COc1ccc([C@]2(c3cc(OC)c(OC)c(OC)c3)CC3=C(CCCC3=O)O2)cc1O`, the results for the pIC50 with HeLa and with PC-3 [1] were under 5.00 and 4.82, respectively.
Taken in the same sequence, the figures for `COc1ccc(C2(c3cc(OC)c(OC)c(OC)c3)CC(C(=O)c3ccccc3)=C(c3ccccc3)O2)cc1O` (centres undefined) were 5.63 and 6.11.
The corresponding values for `COc1ccc([C@@]2(c3cc(OC)c(OC)c(OC)c3)CC3=C(CCCC3=O)O2)cc1O` are under 5.00 and 4.77.
Taken in the same sequence, the figures for `COc1ccc(C2=C(C#N)CC(c3ccc(OC)c(O)c3)(c3cc(OC)c(OC)c(OC)c3)O2)cc1` (centres undefined) were under 5.00 and under 5.00.
As for `COc1ccc(C2(c3cc(OC)c(OC)c(OC)c3)CC(c3ccc(O)cc3)=NO2)cc1O` (centres undefined), the pIC50 is 5.12 in the experiment with HeLa and under 5.00 with PC-3 [1].
The corresponding values for `COc1ccc([C@]2(c3cc(OC)c(OC)c(OC)c3)CC(C#N)=C(c3ccccc3)O2)cc1O` are under 5.00 and 4.99.
In the case of `COc1ccc(C2(c3cc(OC)c(OC)c(OC)c3)CC(c3ccc(C)cc3)=NO2)cc1O` (centres undefined), the values for the pIC50 in the experiment with HeLa and with PC-3 [1] were 5.35 and 6.07, respectively.
Taken in the same sequence, the figures for `CCCCC1(c2cc(OC)c(OC)c(OC)c2)CC(C#N)=C(c2ccc(Cl)cc2)O1` (centres undefined) were under 5.00 and under 5.00.
Taken in the same sequence, the figures for `CCCCC1(c2cc(OC)c(OC)c(OC)c2)CC(C(=O)c2ccccc2)=C(c2ccccc2)O1` (centres undefined) were under 5.00 and under 5.00.
Taken in the same sequence, the figures for `COc1ccc(C2(c3cc(OC)c(OC)c(OC)c3)CC(C(=O)C(F)(F)F)=C(C)O2)cc1O` (centres undefined) were under 5.00 and 5.02.
Turning to `COc1ccc(C2=NOC(c3ccc(OC)c(O)c3)(c3cc(OC)c(OC)c(OC)c3)C2)cc1O` (centres undefined), the pIC50 in the experiment with HeLa and in the experiment with PC-3 [1] was under 5.00 each time.
On to `CCCCC1(c2cc(OC)c(OC)c(OC)c2)CC(c2ccc(Cl)cc2OC)=NO1` (centres undefined), for which the pIC50 in the experiment with HeLa and with PC-3 [1] was under 5.00 in each case.
In the case of `COc1ccc(C2(c3cc(OC)c(OC)c(OC)c3)CC(C#N)=C(c3ccc(F)cc3)O2)cc1O` (centres undefined), the values for the pIC50 with HeLa and in the experiment on PC-3 [1] were 5.14 and 6.09, respectively.
`CCCCC1(c2cc(OC)c(OC)c(OC)c2)CC(C#N)=C(C(C)(C)C)O1` (centres undefined): the pIC50 in the experiment with HeLa and in the experiment with PC-3 [1] was under 5.00 in each case.
Take `COc1ccc(C2(c3cc(OC)c(OC)c(OC)c3)CC(C#N)=C(c3cccs3)O2)cc1O` (centres undefined): the figures for the negative-log IC50 (pIC50) in the experiment with HeLa and with PC-3 [1] were under 5.00 and 5.32, respectively.
Regarding `CC(=O)O[C@H]1C(=O)[C@@]2(C)[C@H]([C@H](OC(=O)c3ccccc3)[C@]3(O)C[C@H](OC(=O)[C@H](O)[C@@H](NC(=O)c4ccccc4)c4ccccc4)C(C)=C1C3(C)C)[C@]1(OC(C)=O)CO[C@@H]1C[C@@H]2O`, the outcome in the experiment listed under Sus scrofa [6] was Active.
Take `COc1ccc(C2(c3cc(OC)c(OC)c(OC)c3)CC(c3ccccc3Cl)=NO2)cc1O` (centres undefined): the pIC50 is 5.49 in the experiment with HeLa and 6.09 in the experiment with PC-3 [1].
Regarding `COc1ccc(C2(c3cc(OC)c(OC)c(OC)c3)CC(C#N)=C(c3ccc(C)cc3)O2)cc1O` (centres undefined), the figures for the pIC50 in the experiment on HeLa and with PC-3 [1] were under 5.00 and 5.16, respectively.
The corresponding values for `COc1ccc(C2(c3cc(OC)c(OC)c(OC)c3)CC(C(=O)c3ccccc3)=C(C)O2)cc1O` (centres undefined) are under 5.00 and under 5.00.
Taken in the same sequence, the figures for `CCCCC1(c2cc(OC)c(OC)c(OC)c2)CC(c2ccc(O)c(OC)c2)=NO1` (centres undefined) were under 5.00 and under 5.00.
Take `C=C(c1ccc(OC)c(O)c1)c1cc(OC)c(OC)c(OC)c1`: the pIC50 in the experiment with HeLa was 7.07; with PC-3 [1], 9.00. Besides, the inhibition result in the experiment filed under Sus scrofa [5] is “Active”.
Consider `COc1ccc(C2(c3cc(OC)c(OC)c(OC)c3)CC(c3ccc(Cl)cc3OC)=NO2)cc1O` (centres undefined), for which the pIC50 with HeLa and in the experiment on PC-3 [1] was under 5.00 each time.
Take `CCCCC1(c2cc(OC)c(OC)c(OC)c2)CC(c2ccc(Cl)cc2)=NO1` (centres undefined): the pIC50 in the experiment on HeLa and in the experiment with PC-3 [1] was under 5.00 throughout.
As for `COc1ccc(C2(c3cc(OC)c(OC)c(OC)c3)CC(c3ccccc3)=NO2)cc1O` (centres undefined), the pIC50 in the experiment with HeLa and in the experiment on PC-3 [1] was under 5.00 in each case.
For `COc1ccc(C2(c3cc(OC)c(OC)c(OC)c3)CC(C#N)=C(c3ccc(Br)cc3)O2)cc1O` (centres undefined), the pIC50 in the experiment with HeLa and in the experiment with PC-3 [1] was under 5.00 throughout.
For the compound `COc1ccc(C2=NOC(c3ccc(OC)c(O)c3)(c3cc(OC)c(OC)c(OC)c3)C2)cc1` (centres undefined), the pIC50 with HeLa and in the experiment with PC-3 [1] was under 5.00 in each case.
On to `COc1ccc(C2(c3cc(OC)c(OC)c(OC)c3)CC(C(C)=O)=C(C)O2)cc1O` (centres undefined), for which the pIC50 with HeLa is under 5.00; in the experiment on PC-3 [1], 5.20.
Consider `COc1ccc([C@@]2(c3cc(OC)c(OC)c(OC)c3)CC(C#N)=C(c3ccccc3)O2)cc1O`, for which the pIC50 in the experiment with HeLa was under 5.00; in the experiment with PC-3 [1], 5.02.
Taken in the same sequence, the figures for `COc1ccc(C2(c3cc(OC)c(OC)c(OC)c3)CC(C#N)=C(c3ccc(Cl)c(Cl)c3)O2)cc1O` (centres undefined) were under 5.00 and under 5.00.
The corresponding values for `COc1ccc(C2(c3cc(OC)c(OC)c(OC)c3)CC(C#N)=C(c3ccc(Cl)cc3)O2)cc1O` (centres undefined) are under 5.00 and 6.07.
As to `COc1ccc(C2(c3cc(OC)c(OC)c(OC)c3)CC(c3ccc(O)c(O)c3)=NO2)cc1O` (centres undefined), the pIC50 with HeLa is under 5.00; in the experiment on PC-3 [1], 5.02.
The corresponding values for `CCC(=O)C1=C(CC)OC(c2ccc(OC)c(O)c2)(c2cc(OC)c(OC)c(OC)c2)C1` (centres undefined) are under 5.00 and 5.07.
